The source made the active and inactive calls. The calls are words filed in the database; no cut-off is given here.
Key:
[1] = molecular target: Cholinesterase (Equus caballus) (UniProt P81908); experiment: Inhibition of equine serum BuChE using S-butyrylthiocholine iodide as a substrate at 30 uM incubated for 10 mins by DTNB reagent based Ellman's method; format: cell-free
Method in brief: (§1)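 Ellman method in Tris-HCl 0.02 M pH 7.5 with BSA, inhibitor at 30 uM final, DMSO 0.2% vehicle as negative control. Enzyme (eeAChE or equine serum BuChE) with DTNB preincubated 10 min at room temperature; acetylthiocholine or butyrylthiocholine iodide added, absorbance at 415 nm after 10 min. Activity as % of DMSO control, blank-corrected; triplicate.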

[2] = molecular target: Acetylcholinesterase (Electrophorus electricus) (UniProt O42275); experiment: Inhibition of electric eel AChE using […] as a substrate at 30 uM incubated for 10 mins by DTNB reagent based Ellman's method; method in brief: as §1
Chain of Acetylcholinesterase (Electrophorus electricus) (O42275 24-633 limits assumed): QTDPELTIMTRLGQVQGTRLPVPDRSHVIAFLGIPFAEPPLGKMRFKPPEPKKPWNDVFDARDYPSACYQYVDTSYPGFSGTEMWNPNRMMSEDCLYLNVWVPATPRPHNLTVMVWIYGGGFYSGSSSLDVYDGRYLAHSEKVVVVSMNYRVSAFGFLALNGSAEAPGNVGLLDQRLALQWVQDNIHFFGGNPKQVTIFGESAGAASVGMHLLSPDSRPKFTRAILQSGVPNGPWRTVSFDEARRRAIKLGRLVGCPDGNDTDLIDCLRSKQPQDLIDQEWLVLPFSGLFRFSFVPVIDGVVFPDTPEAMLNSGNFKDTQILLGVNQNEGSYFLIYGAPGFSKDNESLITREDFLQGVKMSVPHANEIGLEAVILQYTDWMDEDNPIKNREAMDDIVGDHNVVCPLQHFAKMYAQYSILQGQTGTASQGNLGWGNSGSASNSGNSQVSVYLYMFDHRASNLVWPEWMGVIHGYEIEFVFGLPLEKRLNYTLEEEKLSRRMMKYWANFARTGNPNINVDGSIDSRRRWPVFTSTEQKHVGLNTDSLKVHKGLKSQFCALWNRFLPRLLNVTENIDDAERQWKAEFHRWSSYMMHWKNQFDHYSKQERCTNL

THP-1 [3] = experiment: Anti-inflammatory activity in human THP-1 cells assessed as inhibition of LPS-induced iNOS expression at 10 uM incubated for 24 hrs by RT-PCR analysis; format: functional
Method in brief: (§2)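 THP-1 monocytes differentiated to microglia-like cells with PMA 5 ng mL-1 for 24 h, then exposed 24 h to LPS 1 ug mL-1 together with compound (10 uM). RNA extracted; expression by quantitative RT-PCR, relative quantification by 2^-ΔΔCt with untreated cells as control. Mean ± SEM of three independent experiments.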

[4] = Permeability of compound in PBS buffer at pH 6.6 by PAMPA-GIT assay; format: ADME
Method in brief: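 PAMPA-GIT: 10 μM compound in PBS pH 6.6 as donor, filter coated with soy L-α-phosphatidylcholine (20 mg/mL in dodecane). Acceptor was PBS pH 7.4:DMSO (95:5). Plates shaken at 50 rpm for 8 h at room temperature. Run in triplicate; absorbed fraction (Fa%) classed high, medium or low.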

[5] = Permeability of compound in PBS buffer at pH 7.4 by PAMPA-BBB assay; format: ADME; conditions: read-out: permeability
Method in brief: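 PAMPA-BBB: compound dissolved in ethanol, diluted with PBS pH 7.4 and filtered, then added in triplicate to a donor filter coated with porcine brain polar lipid (20 mg/mL in dodecane). Acceptor was PBS pH 7.4:ethanol (70:30). Incubated 2 h 45 min at about 25 °C, humidified. Donor and acceptor concentrations read by UV; compounds classed BBB+ or BBB−.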

Acetylcholinesterase = Acetylcholinesterase (Electrophorus electricus, UniProt O42275); experiment: Inhibition of electric eel AChE using […] as a substrate incubated for 10 mins by DTNB reagent based Ellman's method
Chain of Acetylcholinesterase (O42275 whole entry): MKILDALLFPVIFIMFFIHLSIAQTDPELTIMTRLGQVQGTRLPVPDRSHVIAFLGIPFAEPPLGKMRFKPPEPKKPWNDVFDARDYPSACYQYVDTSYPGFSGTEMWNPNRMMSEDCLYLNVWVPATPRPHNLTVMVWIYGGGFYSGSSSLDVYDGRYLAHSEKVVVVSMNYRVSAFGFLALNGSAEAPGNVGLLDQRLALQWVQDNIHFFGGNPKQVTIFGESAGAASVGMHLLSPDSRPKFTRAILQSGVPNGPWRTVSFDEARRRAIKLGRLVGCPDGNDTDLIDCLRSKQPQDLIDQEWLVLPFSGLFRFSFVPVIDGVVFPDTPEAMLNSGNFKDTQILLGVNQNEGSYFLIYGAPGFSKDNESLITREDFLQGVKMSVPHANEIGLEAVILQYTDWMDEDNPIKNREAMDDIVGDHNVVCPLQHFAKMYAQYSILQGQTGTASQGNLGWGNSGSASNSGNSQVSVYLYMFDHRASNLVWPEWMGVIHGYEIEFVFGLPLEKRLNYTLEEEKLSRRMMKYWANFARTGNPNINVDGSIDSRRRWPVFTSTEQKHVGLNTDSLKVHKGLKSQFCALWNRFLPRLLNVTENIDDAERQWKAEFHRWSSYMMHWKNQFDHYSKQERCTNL

Rattus norvegicus [6] = experiment: Anti-inflammatory activity in LPS-induced Wistar rat assessed as increase in traveled distance at po dosed measured upto 24 hrs by open field test; format: functional, organism-based
Method in brief: (§3)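 Adult male Wistar rats (n = 7–8 per group), overnight 8 h fast; vehicle or compound by gavage, then LPS or saline intraperitoneally. 2 h after LPS, each rat was placed in the centre of a circular open-field arena and filmed for 5 min. Distance travelled and immobility time were scored by video tracking. Results given as mean ± SEM.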

THP-1 [7] = experiment: Anti-inflammatory activity in human THP-1 cells assessed as inhibition of LPS-induced IL-1beta expression at 10 uM incubated for 24 hrs by RT-PCR analysis; format: functional; method in brief: as §2
Rattus norvegicus [8] = experiment: Anti-inflammatory activity in LPS-induced Wistar rat assessed as decrease in immobility time at po dosed measured upto 24 hrs by open field test; format: functional, organism-based; method in brief: as §3
SH-SY5Y [9] = experiment: Neuronal plasticity in human SH-SY5Y cells assessed as increase in SYP gene expression at 10 uM incubated for 24 hrs by RT-PCR analysis; format: functional, cell-based
Method in brief: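 SH-SY5Y cells grown in DMEM with 10% FBS and differentiated with retinoic acid (10 μM) for 6 days. Compound 10 μM for 24 h. RNA extracted, SYP mRNA measured by quantitative RT-PCR, relative quantity by 2^-ΔΔCt against untreated cells. Three independent experiments, mean ± SEM, Student's t-test.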

Rattus norvegicus [10] = experiment: Anti-inflammatory activity in LPS-induced Wistar rat assessed as increase in food intake at po dosed measured upto 24 hrs; format: functional, organism-based
Method in brief: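 Adult male Wistar rats (n = 7 per group), housed individually; overnight 8 h fast, then food removed 2 h on the test day. Vehicle or compound was given by gavage, then LPS or saline intraperitoneally. Pre-weighed pelleted feed was reintroduced and weighed at 2, 4, 6 and 24 h. Results given as mean ± SEM.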

SH-SY5Y [11] = experiment: Cytotoxicity against human SH-SY5Y cells assessed as reduction in cell viability at 80 uM incubated for 24 hrs by MTT assay; format: functional
Method in brief: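 SH-SY5Y cells seeded at 2×10^4 per well, grown 24 h, then treated 24 h at 37 °C (range 2.5–80 uM). MTT 0.5 mg mL-1 in HBSS for 2 h; formazan dissolved in isopropanol, read at 570 nm (reference 690 nm). Viability relative to untreated cells; mean ± SEM of three independent experiments.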

Chain of Cholinesterase (Equus caballus) (P81908 whole entry): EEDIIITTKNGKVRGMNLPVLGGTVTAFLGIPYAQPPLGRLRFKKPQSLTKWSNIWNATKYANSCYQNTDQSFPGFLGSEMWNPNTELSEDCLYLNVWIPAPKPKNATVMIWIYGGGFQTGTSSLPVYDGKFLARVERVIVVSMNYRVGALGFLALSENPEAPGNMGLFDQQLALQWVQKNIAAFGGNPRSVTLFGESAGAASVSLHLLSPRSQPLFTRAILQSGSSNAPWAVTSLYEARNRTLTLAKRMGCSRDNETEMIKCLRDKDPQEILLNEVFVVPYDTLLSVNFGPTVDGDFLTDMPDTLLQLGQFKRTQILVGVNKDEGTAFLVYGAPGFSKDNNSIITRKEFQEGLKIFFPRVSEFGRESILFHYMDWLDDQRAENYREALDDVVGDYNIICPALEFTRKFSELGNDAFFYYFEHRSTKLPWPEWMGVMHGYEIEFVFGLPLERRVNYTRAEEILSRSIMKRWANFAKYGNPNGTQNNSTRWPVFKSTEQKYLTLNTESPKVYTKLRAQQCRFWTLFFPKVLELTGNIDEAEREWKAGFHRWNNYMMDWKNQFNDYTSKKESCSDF

| SMILES | inhibition [1] [%] | inhibition [2] [%] | other results |
| --- | --- | --- | --- |
| Cc1ccc(N2CCN(C(=O)CN3C(=O)c4ccccc4C3=O)CC2)cc1 | 0.3 | 11.6 | – |
| O=C(CN1C(=O)c2ccccc2C1=O)N1CCN(Cc2ccc(Cl)cc2)CC1 | 1.26 | 7.82 | – |
| O=C(CN1C(=O)c2ccccc2C1=O)N1CCN(Cc2ccc(Br)cc2)CC1 | -1.37 | 8.38 | – |
| COc1ccc(CN2CCN(C(=O)CN3C(=O)c4ccccc4C3=O)CC2)cc1 | 25.4 | 17.1 | – |
| O=C(CN1C(=O)c2ccccc2C1=O)N1CCN(c2ccc([N+](=O)[O-])cc2)CC1 | -4.97 | 16.9 | – |
| O=C(CN1C(=O)c2ccccc2C1=O)N1CCN(c2ccncc2)CC1 | -4.47 | 85 | inhibition at 10 µM (THP-1 [3]): 43%; Fa [4]: 69.8%; Papp ([4]; read-out: permeability): 3.15 ×10⁻⁶ cm/s; Papp [5]: 13.9 ×10⁻⁶ cm/s; IC50 (Acetylcholinesterase): 3.15 µM; Activity (Rattus norvegicus [6]): Active; inhibition at 10 µM (THP-1 [7]): 39%; Activity (Rattus norvegicus [8]): Active; Activity (SH-SY5Y [9]): Active; Activity (Rattus norvegicus [10]): Active |
| O=C(CN1C(=O)c2ccccc2C1=O)N1CCN(c2ncccn2)CC1 | -5.36 | 39.6 | Activity (SH-SY5Y [11]): 50% |
| O=C(CN1C(=O)c2ccccc2C1=O)N1CCN(c2ccc(Cl)cc2)CC1 | -2.09 | 8.11 | Activity (SH-SY5Y [11]): 50% |

— ChEMBL document CHEMBL5107974, “Design, synthesis, and biological evaluation of new thalidomide-donepezil hybrids as neuroprotective agents targeting cholinesterases and neuroinflammation” (RSC Med Chem, 2022)
